From ChEMBL document CHEMBL3822375, “Preclinical Characterization of 3β-(N-Acetyl l-cysteine methyl ester)-2aβ,3-dihydrogaliellalactone (GPA512), a Prodrug of a Direct STAT3 Inhibitor for the Treatment of Prostate Cancer” (J Med Chem, 2016)
In brackets after ≈: the same amount, converted by molar mass. One block for each molecule: values may come before it. Activity calls are given as the source filed them. The rule behind the calls is not given here.

Key:
[1] = Solubility of the compound in phosphate buffer saline at pH 7.4 by LC-MS analysis; format: physicochemical; settings: phosphate buffered saline
[2] = Chemical stability of the compound in phosphate buffer saline assessed as half life at 10 uM at pH 7.4 by LC-MS/MS analysis; format: physicochemical; settings: phosphate buffered saline
Method in brief: (§1)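 Compound diluted from DMSO (or methanol) stock to 10 µM, 2% solvent final, n=2. Matrix was 0.1 M PBS pH 7.4, or […] HCl with 2 mg/mL NaCl adjusted to pH 1.2. Mixed on a shaker; sampled at nominal 5, 15, 30 and 60 min plus T=0. LC-MS/MS with internal standard; % remaining relative to T=0. Formation of parent also monitored.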

[3] = Half life in mouse plasma at 5 uM by LC-MS/MS analysis; format: ADME, cell-free
Method in brief: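 Plasma of each species incubated at 37 °C with compound at 5 µM initial, 1% DMSO, n=2. Simvastatin and eucatropine run as controls. Aliquots taken at 0, 5, 15, 30 and 60 min and quenched with acetonitrile containing internal standard, then analysed by LC-MS/MS.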

[4] = Apparent permeability from apical to basolateral side in human Caco2 cells at 20 uM measured after 120 mins by UPLC-MS/MS analysis; format: ADME, cell-based; settings: Caco-2
Method in brief: (§2)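 Caco-2 monolayers in Hanks' balanced salt solution with 10 mM Hepes, pH 7.4. Apical and basolateral transport measured at 20 µM test item. Both compartments sampled at 0, 60 and 120 min and analysed by UPLC-MS/MS.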

[5] = Efflux ratio of apparent permeability across apical to basolateral side over basolateral to apical side in human Caco2 cells at 20 uM measured after 120 mins by UPLC-MS/MS analysis; format: ADME, cell-based; settings: caco-2, 2 h; method in brief: as §2
[6] = Drug metabolism in S9 intestinal fraction (unknown origin) assessed as glutathione conjugate formation; format: ADME
[7] = Metabolic stability in mouse hepatocytes assessed as compound disappearance measured after 2 hrs by LC-MS/MS analysis; format: ADME, cell-based, Hepatocyte; settings: read-out: Drug degradation
Method in brief: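 Cryopreserved mouse hepatocytes incubated with an initial 10 µM test item (DMSO stock) in Celsis InVitro HI medium, pH 7.4, 37 °C. Cell viability checked by Trypan blue. Sampled at 0 and 120 min and stopped with an equal volume of acetonitrile. Analysed by UPLC/Q-TOF-MS.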

[8] = Apparent half life in mouse plasma at 10 mg/kg, po by LC-MS/MS analysis; format: ADME, organism-based; settings: read-out: t1/2(app)
Method in brief: (§3)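 Single dose to mice; oral, iv or ip as listed, in 5% DMSO/50 mM citrate buffer pH 4.0 (dosing solutions 0.5, 2 or 5 mg/mL). Oral dosing at 20 mL/kg. Terminal blood under barbiturate anaesthesia at eight time-points to 8 h, n=3 mice per time-point, EDTA plasma. Acetonitrile precipitation with internal standard, LC-MS/MS against plasma calibration lines. Non-compartmental analysis on mean data, trapezoidal AUC.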

[9] = tested on: Mus musculus; test: AUC (0 to t) in mouse plasma at 10 mg/kg, po by LC-MS/MS analysis; format: ADME, organism-based; settings: in vivo; method in brief: as §3
[10] = tested on: Mus musculus; test: AUC (0 to infinity) in mouse plasma at 10 mg/kg, po by LC-MS/MS analysis; format: ADME, organism-based; design: dose 10 mg/kg, route oral, time infinity; settings: in vivo; method in brief: as §3
[11] = Cmax in mouse plasma at 1.25 mg/kg, iv by LC-MS/MS analysis; format: ADME, organism-based; design: dose 1.25 mg/kg, route intravenous; method in brief: as §3
[12] = Tmax in mouse plasma at 1.25 mg/kg, iv by LC-MS/MS analysis; format: ADME, organism-based
[13] = Apparent half life in mouse plasma at 1.25 mg/kg, iv by LC-MS/MS analysis; format: ADME, organism-based; settings: read-out: t1/2(app); method in brief: as §3
[14] = Clearance in mouse plasma at 1.25 mg/kg, iv by LC-MS/MS analysis; format: ADME, organism-based; method in brief: as §3
[15] = Volume of distribution in mouse plasma at 1.25 mg/kg, iv by LC-MS/MS analysis; format: ADME, organism-based
[16] = tested on: Mus musculus; test: AUC (0 to t) in mouse plasma at 1.25 mg/kg, iv by LC-MS/MS analysis; format: ADME, organism-based; settings: in vivo; method in brief: as §3
[17] = tested on: Mus musculus; test: AUC (0 to infinity) in mouse plasma at 1.25 mg/kg, iv by LC-MS/MS analysis; format: ADME, organism-based; design: dose 1.25 mg/kg, time infinity, route intravenous; settings: in vivo; method in brief: as §3
[18] = Cmax in mouse plasma at 5 mg/kg, ip by LC-MS/MS analysis; format: ADME, organism-based; design: dose 5 mg/kg, route intraperitoneal; method in brief: as §3
[19] = Tmax in mouse plasma at 5 mg/kg, ip by LC-MS/MS analysis; format: ADME, organism-based
[20] = Apparent half life in mouse plasma at 5 mg/kg, ip; format: ADME, organism-based
[21] = tested on: Mus musculus; test: AUC (0 to t) in mouse plasma at 5 mg/kg, ip by LC-MS/MS analysis; format: ADME, organism-based; settings: in vivo; method in brief: as §3
[22] = tested on: Mus musculus; test: AUC (0 to infinity) in mouse plasma at 5 mg/kg, ip by LC-MS/MS analysis; format: ADME, organism-based; design: dose 5 mg/kg, route intraperitoneal, time infinity; settings: in vivo; method in brief: as §3
[23] = tested on: DU-145; test: Antiproliferative activity against human DU145 cells expressing pSTAT3 at 3 uM after 72 hrs by WST-1 proliferation assay; format: functional, cell-based
Method in brief: (§4)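 Cells in RPMI-1640 (DU145, LNCaP, LNCaP-IL6+) or HAM's F-12 (PC3) with 10% FBS. DU145 and LNCaP-IL6+ seeded at 2 000 cells/well, LNCaP and PC3 at 5 000 cells/well, adhered 24 h, then exposed to compound for 72 h. WST-1 absorbance read at 450 nm with 630 nm reference. Background subtracted; expressed as percent of untreated cells.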

[24] = tested on: DU-145; test: Cytotoxicity against human DU145 cells expressing pSTAT3 assessed as inhibition of cell viability at 3 uM after 72 hrs by WST-1 proliferation assay; format: functional, cell-based; method in brief: as §4
[25] = tested on: LNCaP; test: Antiproliferative activity against human LNCAP cells expressing IL6 and pSTAT3 at 3 uM after 72 hrs by WST-1 proliferation assay; format: functional, cell-based; method in brief: as §4
[26] = tested on: LNCaP; test: Cytotoxicity against human LNCAP cells expressing IL6 and pSTAT3 assessed as inhibition of cell viability at 3 uM after 72 hrs by WST-1 proliferation assay; format: functional, cell-based; method in brief: as §4
[27] = tested on: PC-3; test: Antiproliferative activity against human PC3 cells at 3 uM after 72 hrs by WST-1 proliferation assay; format: functional, cell-based; method in brief: as §4
[28] = tested on: PC-3; test: Cytotoxicity against human PC3 cells assessed as inhibition of cell viability at 3 uM after 72 hrs by WST-1 proliferation assay; format: functional, cell-based; method in brief: as §4
[29] = tested on: LNCaP; test: Antiproliferative activity against human LNCAP cells at 3 uM after 72 hrs by WST-1 proliferation assay; format: functional, cell-based; method in brief: as §4
[30] = tested on: LNCaP; test: Cytotoxicity against human LNCAP cells assessed as inhibition of cell viability at 3 uM after 72 hrs by WST-1 proliferation assay; format: functional, cell-based; method in brief: as §4
[31] = Antiproliferative activity against human DU145 cells after 72 hrs by WST-1 proliferation assay; format: functional, cell-based; settings: DU-145, 72 h; method in brief: as §4
[32] = tested on: Hepatocyte; test: Drug level in mouse hepatocytes treated with 3-beta-(N-Acetyl-L-cysteine methyl ester)-2a-beta,3-dihydrogaliellalactone measured after 2 hrs by UPLC-MS analysis; format: ADME, cell-based
Method in brief: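 Cryopreserved mouse hepatocytes in Celsis InVitro HI medium, pH 7.4, 37 °C, with 10 µM initial compound from DMSO stock. Sampled at 0 and 120 min, quenched with an equal volume of acetonitrile, analysed by UPLC/Q-TOF-MS. Viability checked by Trypan blue.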

[33] = Stability of compound assessed as compound disappearance measured after 2 hrs by LC-MS/MS analysis; format: physicochemical
[34] = Half life in mouse plasma by LC-MS/MS analysis; format: ADME, cell-free
[35] = tested on: Mus musculus; test: Cmax in mouse plasma assessed as galiellalactone level at 10 mg/kg, po by LC-MS/MS analysis; format: ADME, organism-based; design: dose 10 mg/kg, route oral; settings: in vivo; method in brief: as §3
[36] = tested on: Mus musculus; test: Tmax in mouse plasma assessed as galiellalactone level at 10 mg/kg, po by LC-MS/MS analysis; format: ADME, organism-based; settings: in vivo
[37] = tested on: Mus musculus; test: Apparent half life in mouse plasma assessed as galiellalactone level at 10 mg/kg, po by LC-MS/MS analysis; format: ADME, organism-based; settings: in vivo; method in brief: as §3
[38] = tested on: Mus musculus; test: AUC (0 to t) in mouse plasma assessed as galiellalactone level at 10 mg/kg, po by LC-MS/MS analysis; format: ADME, organism-based; settings: in vivo; method in brief: as §3
[39] = tested on: Mus musculus; test: AUC (0 to infinity) in mouse plasma assessed as galiellalactone level at 10 mg/kg, po by LC-MS/MS analysis; format: ADME, organism-based; design: dose 10 mg/kg, route oral, time infinity; settings: in vivo; method in brief: as §3
[40] = Half life of compound in acidic buffer at pH 1.2 at 10 uM by LC-MS analysis; format: physicochemical; method in brief: as §1

Structure (SMILES): C[C@@H]1C=C2C(=O)O[C@@H]3CC[C@H](C1)[C@]23O
solubility [1]: 143 µM (≈ 27.8 µg/mL)
half-life at 10 µM [2]: > 9.8 h
half-life at 5 µM [3]: 1.23 h
Papp A→B at 2 h, 20 µM [4]: 65.9 ×10⁻⁶ cm/s
Ratio [5]: 2
Drug metabolism [6]: metabolite_detected
metabolised at 2 h [7]: 45%
half-life [8]: 1.48 h
AUCt [9]: 5 µg/mL/min
AUC [10]: 6 µg/mL/min
Cmax [11]: 2960 ng/mL
Tmax [12]: 5 min
half-life [13]: 2.17 h
clearance [14]: 7.3 mL/min/kg
Vd [15]: 1.4 L/kg
AUCt [16]: 159 µg/mL/min
AUC [17]: 171 µg/mL/min
Cmax [18]: 5520 ng/mL
Tmax [19]: 5 min
half-life [20]: 2.4 h
AUCt [21]: 351 µg/mL/min
AUC [22]: 372 µg/mL/min
Activity [23]: Active
inhibition [24]: Active
Activity [25]: Active
inhibition [26]: Active
Activity [27]: inactive
inhibition [28]: inactive
Activity [29]: inactive
inhibition [30]: inactive
IC50 [31]: 3.02 µM
Drug metabolism [32]: metabolite_detected
Stability [33]: Stable
half-life [34]: 1.23 h

Structure (SMILES): C[C@H]1C[C@H]2CC[C@H]3OC(=O)C([C@@H]1SCCS(=O)(=O)O)[C@@]23O (stereo partly specified)
half-life at 10 µM [2]: > 2.5 h
IC50 [31]: 11.4 µM

Structure (SMILES): C[C@H]1C[C@H]2CC[C@H]3OC(=O)C([C@@H]1SC[C@H](NC(=O)CC[C@H](N)C(=O)O)C(=O)NCC(=O)O)[C@@]23O (stereo partly specified)
half-life at 10 µM [2]: > 2.5 h
IC50 [31]: 6.14 µM

Now from value to molecule, other results behind:

half-life at 10 µM [2]: > 2.5 h
Cmax [35]: 52 ng/mL
Tmax [36]: 0.25 h
t1/2(app) [37]: 5.8 h
AUCt [38]: 11 µg/mL/min
AUC [39]: 17 µg/mL/min
Structure (SMILES): COC(=O)[C@H](CS[C@H]1C2C(=O)O[C@@H]3CC[C@H](C[C@@H]1C)[C@]23O)NC(=O)OC(C)(C)C (stereo partly specified)

half-life at 10 µM [2]: 0.367 h
half-life at 10 µM [40]: > 2.5 h
Cmax [35]: 788 ng/mL
Tmax [36]: 0.5 h
t1/2(app) [37]: 4.63 h
AUCt [38]: 85 µg/mL/min
AUC [39]: 102 µg/mL/min
Structure (SMILES): COC(=O)[C@@H](N)CS[C@H]1C2C(=O)O[C@@H]3CC[C@H](C[C@@H]1C)[C@]23O (stereo partly specified)
IC50 [31]: 4.51 µM

Cmax [35]: 1102 ng/mL
Tmax [36]: 0.25 h
t1/2(app) [37]: 1.8 h
AUCt [38]: 150 µg/mL/min
AUC [39]: 155 µg/mL/min
Structure (SMILES): COC(=O)[C@H](CCS[C@H]1C2C(=O)O[C@@H]3CC[C@H](C[C@@H]1C)[C@]23O)NC(C)=O (stereo partly specified)

half-life at 10 µM [2]: > 2.5 h
Cmax [35]: 303 ng/mL
Tmax [36]: 0.5 h
t1/2(app) [37]: 4.23 h
AUCt [38]: 15 µg/mL/min
AUC [39]: 21 µg/mL/min
Structure (SMILES): COC(=O)[C@H](CS[C@H]1C2C(=O)O[C@@H]3CC[C@H](C[C@@H]1C)[C@]23O)NC(=O)C(C)C (stereo partly specified)

half-life at 10 µM [2]: 0.9 h
half-life at 10 µM [40]: 1.9 h
Drug metabolism [32]: metabolite_detected
Structure (SMILES): CC(=O)N[C@@H](CS[C@H]1C2C(=O)O[C@@H]3CC[C@H](C[C@@H]1C)[C@]23O)C(=O)O (stereo partly specified)
